Entries after “also recorded” stand apart in the source; their conditions may differ.
What was measured:
5-HT1AR [1] = target: T1, 5-HT1AR (Homo sapiens, UniProt P08908); assay: 5-HT1AR competition binding with [3H]8-OH-DPAT
T1 sequence (P08908 1-422): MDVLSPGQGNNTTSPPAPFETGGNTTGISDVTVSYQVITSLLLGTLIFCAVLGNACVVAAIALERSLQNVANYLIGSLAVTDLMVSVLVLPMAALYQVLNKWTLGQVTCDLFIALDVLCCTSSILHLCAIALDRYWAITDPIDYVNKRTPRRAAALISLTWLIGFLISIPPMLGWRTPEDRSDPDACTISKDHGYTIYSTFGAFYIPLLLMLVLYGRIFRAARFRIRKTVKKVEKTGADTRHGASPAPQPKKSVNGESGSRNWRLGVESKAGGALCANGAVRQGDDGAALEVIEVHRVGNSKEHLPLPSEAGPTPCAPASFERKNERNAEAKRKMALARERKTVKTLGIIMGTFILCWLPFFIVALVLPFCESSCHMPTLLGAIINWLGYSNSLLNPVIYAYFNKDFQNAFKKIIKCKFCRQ

α-1AR = α-1AR competition binding with [3H]-7-methoxyprazosin; settings: for selectivity for 5-HT1AR over α-1AR: ratio of Ki values
5-HT1AR [2] = target: T1, 5-HT1AR; assay: Agonist-stimulated [35S]GTPγS binding in CHO-h5-HT1A cell membranes; type: biochemical
Procedure, shortened: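 Membranes from CHO cells stably expressing human 5-HT1AR were used. [35S]GTPγS was added at 0.1 nM and incubation continued for 60 min at room temperature. The reaction was stopped by rapid filtration through GF/B filters, followed by three washes with ice-cold 20 mM HEPES, pH 7.4. Bound radioactivity was counted by liquid scintillation. The response was taken as binding above basal.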

| SMILES | 5-HT1AR binding affinity (in words) (5-HT1AR [1]) | selectivity for 5-HT1AR over α-1AR (α-1AR) | selectivity for 5-HT1AR over α-1AR (in words) (α-1AR) | agonist profile as measured by GTPγS binding (in words) (5-HT1AR [2]) |
| --- | --- | --- | --- | --- |
| COc1ccccc1N1CCN(CCCCn2ncc(=O)n(C)c2=O)CC1 [Compound 8] | nanomolar affinity |  |  |  |
| COc1ccc(N2CCN(CCCCn3ncc(=O)n(C)c3=O)CC2)cc1 [Compound 10] | sharp decrease in affinity |  |  |  |
| COc1ccc(N2CCN(CCCCn3ncc(=O)n(C)c3=O)CC2)c(OC)c1 [Compound 11] | sharp decrease in affinity |  |  |  |
| CCOc1ccccc1N1CCN(CCCCn2ncc(=O)n(C)c2=O)CC1 [Compound 12] | nanomolar affinity |  |  |  |
| Cn1c(=O)cnn(CCCCN2CCN(c3ccccc3OCCCF)CC2)c1=O [Compound 14] | nanomolar affinity |  |  |  |
| CSc1ccccc1N1CCN(CCCCn2ncc(=O)n(C)c2=O)CC1 [Compound 17] | nanomolar affinity |  |  |  |
| Cn1c(=O)cnn(CCCCN2CCN(c3ccc(I)cc3)CC2)c1=O [Compound 19] | sharp decrease in affinity |  |  |  |
| Cn1c(=O)cnn(CCCCN2CCN(c3ccccc3C#N)CC2)c1=O [Compound 20] | nanomolar affinity |  |  |  |
| Cn1c(=O)cnn(CCCCN2CCN(c3c(Br)cccc3C#N)CC2)c1=O [Compound 23] | sharp decrease in affinity |  |  |  |
| Cn1c(=O)cnn(CCCCN2CCN(c3cccc(O)c3)CC2)c1=O [Compound 25] | nanomolar affinity; also recorded: high affinity |  | excellent selectivity |  |
| Cn1c(=O)cnn(CCCCN2CCN(c3cccc(F)n3)CC2)c1=O [Compound 32] | high affinity; also recorded: nanomolar affinity |  | excellent selectivity; also recorded: higher selectivity to 5-HT1AR over α-1AR in comparison to CUMI-101 | robust agonist profile |

Now from value to molecule:

| 5-HT1AR binding affinity (in words) (5-HT1AR [1]) | selectivity for 5-HT1AR over α-1AR (α-1AR) | selectivity for 5-HT1AR over α-1AR (in words) (α-1AR) | agonist profile as measured by GTPγS binding (in words) (5-HT1AR [2]) | SMILES |
| --- | --- | --- | --- | --- |
| nanomolar affinity | > 10,000 times |  |  | Cn1c(=O)cnn(CCCCN2CCN(c3ccccc3O)CC2)c1=O [Compound 24] |
| high affinity |  | excellent selectivity |  | Cn1c(=O)cnn(CCCCN2CCN(c3ccccn3)CC2)c1=O [Compound 27, 4-Methyl-2-(4-(4-(pyridin-2-yl)piperazin-1-yl)butyl)-1,2,4-triazine-3,5(2H,4H)-dione] |
| high affinity |  | excellent selectivity |  | Cn1c(=O)cnn(CCCCN2CCN(c3ncccc3F)CC2)c1=O [Compound 29] |
| nanomolar affinity | > 10000 times |  |  | Cn1c(=O)cnn(CCCCN2CCN(c3ccccc3S)CC2)c1=O [Compound 31] |
| high affinity |  | excellent selectivity |  | Cn1c(=O)cnn(CCCCN2CCN(c3cccc(Br)n3)CC2)c1=O [Compound 33] |
| did not see considerable improvement |  |  |  | COc1ccccc1N1CCN(CCCCCn2ncc(=O)n(C)c2=O)CC1 [Compound 38] |
| did not see considerable improvement |  |  |  | COc1ccc2cccc(N3CCN(CCCCCn4ncc(=O)n(C)c4=O)CC3)c2c1 [Compound 42] |
